The species named for test [1] is Rattus norvegicus. The settings on record: 30 mg/kg.
The subject of test [2] is Rattus norvegicus. The test can be described thus: Hypolipidemic activity was determined in male rats, and serum cholesterol level was determined at 100 mg/kg.
Test [3] has as its system Rattus norvegicus. Description: Hypolipidemic activity was determined in male rats, and low-density lipoprotein level was determined at 30 mg/kg.
Test [4] relates to Rattus norvegicus. The test can be described thus: Hypolipidemic activity was determined in male rats, cholesterol was determined in high-density lipoproteins at 30 mg/kg. More on the design: dose 30 mg/kg. The format is functional, organism-based. The gist of the method: (§1)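 Groups of eight male Wistar rats (200–230 g) dosed orally in PEG 400, either daily for 7 days (killed 24 h after the last dose) or for 4 days with a second dose on day 4 (killed 16 h later). Fasted 16 h. Paired sera pooled, lipoproteins separated by ultracentrifugation (1.006 and 1.040 g/cm³), HDL taken as the infranatant. Cholesterol measured enzymatically; % vs vehicle, mean ± SEM of four pools.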

The subject of test [5] is Rattus norvegicus. The test can be described thus: Hypolipidemic activity was determined in male rats, cholesterol was determined in high-density lipoproteins at 100 mg/kg. The format is functional, organism-based. Details: dose 100 mg/kg. The procedure, abridged: as §1
In test [6] the test system is Rattus norvegicus. The test can be described thus: Hypolipidemic activity was determined in male rats, cholesterol was determined in low-density lipoproteins at 100 mg/kg. It is filed as functional, organism-based. More on the design: dose 100 mg/kg. The gist of the method: as §1
The test system of test [7] is Rattus norvegicus. Description: Hypolipidemic activity was determined in male rats, and high-density lipoprotein level was determined at 100 mg/kg. The format is functional. The procedure, abridged: (§2)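 Male Wistar rats (200–230 g), eight per group, were dosed orally in PEG 400 at 8 a.m. for 4 days, plus a second dose at 4 p.m. on day 4. Rats were fasted 16 h and killed 16 h after the last dose. Sera from pairs of rats were pooled. LDL (up to 1.040 g/cm³) was separated by ultracentrifugation and the HDL infranatant taken. Cholesterol was measured enzymatically. Results are % versus vehicle control, mean ± SEM of four pools, Student's t test.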

Another test deals with Staphylococcus aureus. Description: Antibacterial activity against Staphylococcus aureus 10B. It is filed as functional. The gist of the method:
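Agar dilution on DST agar with 2-fold drug dilutions. Inoculum of 10⁴ viable S. aureus 10B was taken from liquid-nitrogen stock, thawed 30 min and not subcultured. It was applied by multipoint replicator and incubated overnight at 37 °C. MIC is the lowest concentration inhibiting growth relative to control cultures.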

Test [8] relates to Rattus norvegicus. The test can be described thus: Compound was tested for hypolipidemic activity in male rats, cholesterol was determined in serum at 100 mg/kg. It is filed as functional. The procedure, abridged: as §2
The subject of test [9] is Rattus norvegicus. The test can be described thus: Hypolipidemic activity was determined in male rats, and low-density lipoprotein level was determined at 100 mg/kg. It is filed as functional. The procedure, abridged:
as §2

≈ marks a conversion by molar mass, not a printed value.

For orientation: MIC means the lowest concentration found to suppress growth.

Consider `O=C(O)c1cccnc1`, for which the Serum cholesterol in the test filed under Rattus norvegicus [1] is -6%; in the test with Rattus norvegicus [2] it was -10%. In addition, the Serum LDL-cholesterol is -32% with Rattus norvegicus [3] and -52% in the test with Rattus norvegicus [6]. Besides, the Serum HDL-cholesterol is -1% with Rattus norvegicus [4] and -13% with Rattus norvegicus [5].
Regarding `CO[C@H]1/C=C/O[C@@]2(C)Oc3c(C)c(O)c4c(O)c(c(/C=N/N5CCN(C)CC5)c(O)c4c3C2=O)NC(=O)/C(C)=C\C=C\[C@H](C)[C@H](O)[C@@H](C)[C@@H](O)[C@@H](C)[C@H](OC(C)=O)[C@@H]1C` [RIFAMPIN], the Activity with Rattus norvegicus [7] was -27%; in the test on Rattus norvegicus [8] it was -30%; in the test on Rattus norvegicus [9], -31%. This molecule also displayed an MIC in the test with Staphylococcus aureus of 3 ng/mL (≈ 3.65 nM).

The values above are taken from ChEMBL document CHEMBL1125042, “Hypolipidemic activity of rifamycin derivatives” (J Med Chem, 1990).
